Activity calls are given as the source filed them. The calls are words filed in the database; no cut-off is given here.
Tests used:
[1] = biological target: GABA-A receptor; anion channel; test: Inhibition of [3H]-diazepam binding to GABA-A benzodiazepine receptor of rat cerebral cortical membranes; assay type: cell membranes, Membrane
Mus musculus [2] = test: Antagonism of Diazepam (2.5 mg/kg) anticonvulsant effect in mice treated with (pentylenetetrazole) PTZ (80 mg/kg); assay type: functional
How it was run: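 Adult male NIH-colony mice (20-25 g), groups of 10, got graded ip doses of test agent or vehicle (0.1 mL). Diazepam 2.5 mg/kg ip followed 15 min later, then PTZ 80 mg/kg 15 min after that. Score: tonic-clonic convulsions. ED50 = dose that blocks diazepam's anticonvulsant effect in 50% of mice.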

Mus musculus [3] = test: Convulsant effect in mice treated with subconvulsant (pentylenetetrazole) PTZ (40 mg/kg), ineffective at 30 mg/kg; assay type: functional, organism-based; set-up: dose 30 mg/kg
Mus musculus [4] = test: Convulsant effect in mice treated with subconvulsant (pentylenetetrazole) PTZ (40 mg/kg); assay type: functional
Mus musculus [5] = species on record: Mus musculus; test: In vitro ability to induce convulsions in mice
Mus musculus [6] = test: Protection of mice against maximal electroshock (MES)-induced convulsions after administration of 38 mg/kg; assay type: functional

## Clc1ccc2[nH]c3c4c5ccccc5nc-4c[nH]c3c2c1
[1]
  IC50: 2150 nM

## Fc1cccc2c1[nH]c1c3c4ccccc4nc-3c[nH]c12
[1]
  IC50: 12 nM

## Clc1ccc2c(c1)[nH]c1c2ncc2[nH]c3ccccc3c21
[1]
  IC50: 10 nM
Mus musculus [2]
  ED50: 2.5 mg/kg
Mus musculus [3]
  ED50: inactive

## COc1ccc2[nH]c3c4c5ccccc5nc-4c[nH]c3c2c1
[1]
  IC50: 890 nM

## c1ccc2c(c1)[nH]c1c2ncc2[nH]c3ccccc3c21
Mus musculus [4]
  ED50: 15.1 mg/kg
[1]
  IC50: 4 nM
Mus musculus [2]
  ED50: 21.3 mg/kg

## CN1C(=O)CN=C(c2ccccc2)c2cc(Cl)ccc21 [DIAZEPAM]
Mus musculus [5]
  ED50: 3.4 mg/kg
Mus musculus [6]
  Survivors: 100%

## Clc1cccc2[nH]c3c4c5ccccc5nc-4c[nH]c3c12
[1]
  IC50: 715 nM

## COc1ccc2c(c1)[nH]c1c2ncc2[nH]c3ccccc3c21
Mus musculus [4]
  ED50: 7 mg/kg
[1]
  IC50: 8 nM
Mus musculus [2]
  ED50: 3.9 mg/kg

## Clc1cccc2c1[nH]c1c3c4ccccc4nc-3c[nH]c12
[1]
  IC50: 80 nM

## Fc1ccc2c(c1)[nH]c1c3c4ccccc4nc-3c[nH]c12
[1]
  IC50: 7 nM

## Fc1ccc2[nH]c3c4c5ccccc5nc-4c[nH]c3c2c1
[1]
  IC50: 16 nM
Mus musculus [2]
  ED50: 24 mg/kg
Mus musculus [3]
  ED50: inactive

From ChEMBL document CHEMBL1123688, “Synthesis of 7,12-dihydropyrido[3,4-b:5,4-b']diindoles. A novel class of rigid, planar benzodiazepine receptor ligands” (J Med Chem, 1987)
